The text below walks through data of ChEMBL document CHEMBL1131231, “New azole antifungals. 2. Synthesis and antifungal activity of heterocyclecarboxamide derivatives of 3-amino-2-aryl-1-azolyl-2-butanol” (1998).

Converted amounts (≈) assume the structure as drawn.

Assay type in all cases: functional
Assay [1] is described as follows: The compound was tested in vitro for antifungal activity against 6 filamentous fungi. The gist of the method: (§1)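 Agar dilution on Kimmig's agar with 0.5% glycerol; ATCC or clinical isolates, inocula at 10⁵ cfu/mL. Drugs from 800 μg/mL stock in 50% ethanol, 2-fold serial dilutions 80 to 0.03 μg/mL in plates. Incubated 25 °C, 48 h for yeasts, 120 h for filamentous fungi. Value is geometric mean of MICs (μg/mL); >80 taken as 160, ≤0.03 as 0.03.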

The test system of assay [2] is Candida albicans. Put plainly: In vivo antifungal activity against murine candidosis model after peroral administration with 1 mg/kg at various time intervals. (percent protection for 100% mortality with fluconazole-treated group.). Particulars: route oral. Summed up: (§2)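 Male mice, groups of 10, infected iv with 0.2 mL Candida albicans at (2–8) × 10⁷ cfu/mL. Oral suspension in 1% Tween + 0.2% carboxymethylcellulose in water, given 1, 4 and 24 h post-infection; vehicle controls and a fluconazole group at the same dose. Survival scored on days 1, 2, 3, 5, 7, 9, reported as % surviving on the day untreated, or fluconazole-treated, mortality reached 100%.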

A short description of assay [3]: The compound was tested in vitro for antifungal activity against 10 yeasts. The gist of the method:
as §1

The test system of assay [4] is Candida albicans. Put plainly: In vivo antifungal activity against murine candidosis model after peroral administration with 1 mg/kg at various time intervals. (percent protection for 100% mortality with untreated group). Particulars: route oral. Summed up:
as §2

The test system of assay [5] is Candida albicans. The assay is described as follows: In vivo antifungal activity against murine candidosis model after peroral administration with 0.5 mg/kg at various time intervals. (percent protection for 100% mortality with fluconazole-treated group.). Particulars: route oral. The gist of the method:
as §2

The subject of assay [6] is Candida albicans. The assay is described as follows: In vivo antifungal activity against murine candidosis model after peroral administration with 0.5 mg/kg at various time intervals. (percent protection for 100% mortality with untreated group). Particulars: route oral. Summed up: as §2

With `Cc1c(C(=O)N[C@H](C)[C@](O)(Cn2cncn2)c2ccc(F)cc2F)cnn1-c1ccc(Cl)cc1`, the MIC – broadly, the lowest concentration that inhibits growth of the organism – turned out to be 16 µg/mL (≈ 32.9 µM) in assay [1] and 1.8 µg/mL (≈ 3.7 µM) in assay [3]. The Protection is reported as 60% with Candida albicans [2] and 80% in the assay on Candida albicans [4].
`C[C@@H](NC(=O)c1cnn(-c2ccc(Cl)cc2)c1)[C@](O)(Cn1cncn1)c1ccc(F)cc1F`: the MIC was above 80 µg/mL in assay [1] and 1.9 µg/mL (≈ 4.02 µM) in assay [3]. The Protection amounted to 50% in the assay on Candida albicans [2] and 100% with Candida albicans [4].
On the same counts, the results for `C[C@@H](n1cnc2cc(-c3ccc(C(=N)NO)cc3)sc2c1=O)[C@](O)(Cn1cncn1)c1ccc(F)cc1F` are above 80 µg/mL, 2.4 µg/mL (≈ 4.46 µM), 0% and 90%.
In the same order, the values of `Cc1c(C(=O)N[C@H](C)[C@](O)(Cn2cncn2)c2ccc(F)cc2F)cnn1-c1cccc(C(F)(F)F)c1` are 20 µg/mL (≈ 38.4 µM), 4.6 µg/mL (≈ 8.84 µM), 0% and 100%.
Turning to `Cc1c(C(=O)N[C@H](C)[C@](O)(Cn2cncn2)c2ccc(F)cc2F)cnn1-c1cc(Cl)cc(Cl)c1`, the MIC in assay [1] was above 80 µg/mL; in assay [3] it was 19 µg/mL (≈ 36.4 µM). In addition, the Protection with Candida albicans [2] is 0%; with Candida albicans [4] it was 20%.
`C[C@@H](NC(=O)c1cnn(-c2ccc(Cl)cc2)c1C1CC1)[C@](O)(Cn1cncn1)c1ccc(F)cc1F`: the MIC in assay [1] is above 80 µg/mL; in assay [3], 1.8 µg/mL (≈ 3.51 µM). Also, the Protection in the assay on Candida albicans [2] stood at 0%; in the assay with Candida albicans [4], 100%.
On the same counts, the results for `COc1ccc(-n2ncc(C(=O)N[C@H](C)[C@](O)(Cn3cncn3)c3ccc(F)cc3F)c2C)cc1` are 23 µg/mL (≈ 47.7 µM), 6.1 µg/mL (≈ 12.6 µM), 0% and 0%.
For `Cc1c(C(=O)N[C@H](C)[C@](O)(Cn2cncn2)c2ccc(F)cc2F)cnn1-c1ccc(C(F)(F)F)cc1`, the MIC in assay [1] was found to be 13 µg/mL (≈ 25 µM); in assay [3], 1.7 µg/mL (≈ 3.27 µM). The figures for the Protection in the assay with Candida albicans [2] and in the assay with Candida albicans [4] were 80% and 100%, respectively.
As for `C[C@@H](n1cnc2cc(-c3ccc(F)cc3)sc2c1=O)[C@](O)(Cn1cncn1)c1ccc(F)cc1F`, the minimal inhibitory concentration (MIC) in assay [1] was 2.2 µg/mL (≈ 4.42 µM); in assay [3], 0.4 µg/mL (≈ 0.804 µM). The Protection in the assay with Candida albicans [2] and with Candida albicans [4] was 100% in each case.
Regarding `C[C@@H](NC(=O)c1ccc(-c2ccc(Cl)cc2)s1)[C@](O)(Cn1cncn1)c1ccc(F)cc1F`, the values for the MIC in assay [1] and in assay [3] were 3.5 µg/mL (≈ 7.16 µM) and 0.2 µg/mL (≈ 0.409 µM), respectively. Also, the Protection in the assay on Candida albicans [5] and in the assay with Candida albicans [6] was 100% throughout.
As to `CCC(C)n1ncn(-c2ccc(N3CCN(c4ccc(OC[C@@H]5CO[C@@](Cn6cncn6)(c6ccc(Cl)cc6Cl)O5)cc4)CC3)cc2)c1=O` (stereo partly drawn) [ITRACONAZOLE], the MIC was determined as 63 µg/mL (≈ 89.3 µM) in assay [1] and 5.2 µg/mL (≈ 7.37 µM) in assay [3]. Also, the Protection in the assay with Candida albicans [5] and in the assay on Candida albicans [6] was 0% in each case.
For the compound `C[C@@H](NC(=O)c1cccc(-c2ccc(Cl)cc2)c1)[C@](O)(Cn1cncn1)c1ccc(F)cc1F`, the MIC was above 80 µg/mL in assay [1] and 0.3 µg/mL (≈ 0.621 µM) in assay [3]. In addition, the Protection in the assay with Candida albicans [5] came out at 0%; in the assay with Candida albicans [6] it was 40%.
In the same order, the values of `C[C@@H](NC(=O)c1nc(-c2ccc(Cl)cc2)no1)[C@](O)(Cn1cncn1)c1ccc(F)cc1F` are 80 µg/mL (≈ 168 µM), 2.1 µg/mL (≈ 4.42 µM), 10% and 80%.
Turning to `Cc1nc(-c2ccc(C#N)cc2)sc1C(=O)N[C@H](C)[C@](O)(Cn1cncn1)c1ccc(C(F)(F)F)cc1`, the MIC in assay [1] was above 80 µg/mL; in assay [3], 2 µg/mL (≈ 3.8 µM). In addition, the Protection in the assay on Candida albicans [5] and in the assay on Candida albicans [6] was 0% throughout.
As for `Cc1nc(-c2sc(-c3ccc(Cl)cc3)nc2C)sc1C(=O)N[C@H](C)[C@](O)(Cn1cncn1)c1ccc(F)cc1F`, the results for the minimal inhibitory concentration (MIC) in assay [1] and in assay [3] were above 80 µg/mL and 1.8 µg/mL (≈ 2.99 µM), respectively. The Protection in the assay on Candida albicans [5] is given as 0%; with Candida albicans [6], 10%.
Regarding `Cc1nc(-c2ccc(C(F)(F)F)cc2)sc1C(=O)N[C@H](C)[C@](O)(Cn1cncn1)c1ccc(F)cc1F`, the MIC was determined as 2.2 µg/mL (≈ 4.09 µM) in assay [1] and 0.9 µg/mL (≈ 1.67 µM) in assay [3]. The Protection in the assay with Candida albicans [5] and with Candida albicans [6] was 100% in each case.
On to `C[C@@H](NC(=O)c1ccc(-c2ccc(Cl)cc2)o1)[C@](O)(Cn1cncn1)c1ccc(F)cc1F`, for which the MIC in assay [1] was above 80 µg/mL; in assay [3], 1.5 µg/mL (≈ 3.17 µM). The Protection in the assay with Candida albicans [5] and in the assay on Candida albicans [6] was 0% throughout.
As for `Cc1nc(S(=O)(=O)c2ccc(Cl)cc2)sc1C(=O)N[C@H](C)[C@](O)(Cn1cncn1)c1ccc(F)cc1F`, the MIC in assay [1] is above 80 µg/mL; in assay [3], 7.6 µg/mL (≈ 13.4 µM). Moreover, the Protection with Candida albicans [5] and in the assay on Candida albicans [6] was 0% throughout.
Regarding `Cc1nc(-c2ccc(OC(F)(F)F)cc2)sc1C(=O)N[C@H](C)[C@](O)(Cn1cncn1)c1ccc(F)cc1F`, the MIC in assay [1] amounted to 1.6 µg/mL (≈ 2.89 µM); in assay [3] it was 1.3 µg/mL (≈ 2.35 µM). For the same compound, the Protection in the assay with Candida albicans [5] and in the assay with Candida albicans [6] was 100% in each case.
`Cc1nc(-c2ccc(C#N)cc2)sc1C(=O)N[C@H](C)[C@](O)(Cn1cncn1)c1ccc(Cl)cc1Cl`: the minimal inhibitory concentration (MIC) was found to be 5 µg/mL (≈ 9.48 µM) in assay [1] and 0.4 µg/mL (≈ 0.758 µM) in assay [3]. The Protection with Candida albicans [5] and with Candida albicans [6] was 100% each time.
Take `C[C@@H](n1ncn(-c2ccc(OCC(F)(F)C(F)F)cc2)c1=O)[C@](O)(Cn1cncn1)c1ccc(F)cc1F`: the minimum inhibitory concentration (MIC) in assay [1] came to 8.9 µg/mL (≈ 16.4 µM); in assay [3] it was 2.6 µg/mL (≈ 4.79 µM). For the same compound, the Protection in the assay on Candida albicans [5] and in the assay with Candida albicans [6] was 100% each time.
As for `C[C@@H](NC(=O)c1sc(-c2ccc(C(F)(F)F)cc2)nc1C(F)(F)F)[C@](O)(Cn1cncn1)c1ccc(F)cc1F`, the MIC worked out at 17 µg/mL (≈ 28.7 µM) in assay [1] and 1.6 µg/mL (≈ 2.71 µM) in assay [3]. In addition, the Protection is below 20% in the assay with Candida albicans [5] and 90% in the assay with Candida albicans [6].
On the same counts, the results for `C[C@@H](NC(=O)c1nc(-c2ccc(Cl)cc2)ns1)[C@](O)(Cn1cncn1)c1ccc(F)cc1F` are above 80 µg/mL, 11 µg/mL (≈ 22.4 µM), 0% and 10%.
In the same order, the values of `Cc1nc(-c2ccccc2)sc1C(=O)N[C@H](C)[C@](O)(Cn1cncn1)c1ccc(F)cc1F` are 7.6 µg/mL (≈ 16.2 µM), 1.4 µg/mL (≈ 2.98 µM), 0% and 30%.
As for `C[C@@H](NC(=O)c1nnc(-c2ccc(Cl)cc2)o1)[C@](O)(Cn1cncn1)c1ccc(F)cc1F`, the MIC in assay [1] was above 80 µg/mL; in assay [3] it was 49 µg/mL (≈ 103 µM). Further, the Protection with Candida albicans [5] came to 0%; in the assay on Candida albicans [6] it was 10%.
In the same order, the values of `Cc1nc(-c2ccc(F)cc2)sc1C(=O)N[C@H](C)[C@](O)(Cn1cncn1)c1ccc(F)cc1F` are 1.8 µg/mL (≈ 3.69 µM), 1.1 µg/mL (≈ 2.26 µM), 80% and 100%.
In the same order, the values of `Cc1nc(-c2ccc(C#N)cc2)sc1C(=O)N[C@H](C)[C@](O)(Cn1ccnc1)c1ccc(F)cc1F` are 45 µg/mL (≈ 91.2 µM), 10 µg/mL (≈ 20.3 µM), 0% and 70%.
